We go through 37 variants from the RNAGym collection of RNA variant scans (doi:10.1126/science.aae0568).

B1: tRNA (parent)
chain: GUUCCGUUGGCGUAAUGGUAACGCGUCUCCCUCCUAAGGAGAAGACUGCGGGUUCGAGUCCCGUACGGAACG

This sample holds only a part of the variants without activity.

In the data set the parent is B1. In words: yeast fitness relative to wild type (ratio to wild type); higher = fitter; tRNA-Arg(CCU), competitive growth, 37 C, YPD. A digest of the protocol: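 Variants of the tRNA-Arg(CCU) gene were chemically synthesised with a 3% per-site mutation rate across 69 sites and placed at the native genomic locus in Saccharomyces cerevisiae. Six parallel replicates of the pooled strains were competed in YPD at 37°C for 24 hours, and gene amplicons from the start and end populations were read by 100-nucleotide paired-end sequencing. Darwinian fitness relative to wild type was derived from changes in genotype frequencies. Genotypes required ≥ 100 starting reads, and estimates < 0.5 were set to 0.5.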
Regarding GUUCCGUUGGCGUAAUGGUAACGCGUCUCCCUCCUAAGGAGGAGACUGCGGGUUCGAGUCCUGUACGGCACG, the yeast fitness worked out at 0.696.
Regarding GUUCCGUUGGCGUAAUGGUAACGCGUCUCCCUCCUAAGGAGCAGACAGCGGGUUCGAGUCCCCUACGGCACG, the yeast fitness was 0.578.
Regarding GUUCCGUUGGCGUAAUGGUAACGCGUCUCCCUCCUAAGGAGGAGACUGCGGGUACGAGACCCGUACGGAACG, the yeast fitness came to 0.541.
Next, GUUCCGUUGGCGUAAUGGUAACGCGUCUCCCUCCUAAGGAGCAGACUGCCGGUUCGAGUCCCGUACGGAACG: 0.548.
Next, GUUCCGUUGGCGUAAUGGUAACGCGUCUCCCUCCUAAGGAGCAGACCGCGGGUUCGAGUCCCAUACGGAACG: 0.692; GUUCCGUUGGCGUAAUGGUAACGCGUCUCCCUCCUAAGGAGCAGACUGCGGGUUCGAGUCCCCUACGGAACG: 0.681; GUUCCGUUGGCGUAAUGGUAACGCGUCUCCCUCCUAAGGAGCAGACGGCGGGUUCGAGUCCCGUACGGAACG: 0.607.
On to GUUCCGUUGGCGUAAUGGUAACGCGUCUCCCUCCUAAGGAGCAGACCGCGGGUUCGAGUCCCGUACGGUACG, for which the yeast fitness stood at 0.821.
On to GUUCCGUUGGCGUAAUGGUAACGCGUCUCCCUCCUAAGGAGGAGACUGCGGGUUCGAGUCACCUACGGAACG, for which the yeast fitness is at most 0.5.
In the case of GUUCCGUUGGCGUAAUGGUAACGCGUCUCCCUCCUAAGGAGCAGACUGCGGGUUCGAGUCCCGUAUGGAACG, the yeast fitness was found to be 0.816.
The value for GUUCCGUUGGCGUAAUGGUAACGCGUCUCCCUCCUAAGGAGGAGACUGUGAGUUCGAGUCCCGUACGGAACG was 0.535; that for GUUCCGUUGGCGUAAUGGUAACGCGUCUCCCUCCUAAGGAGGAGACUGGGGGUCCGAGUCCCCUACGGAACG was 0.524; that for GUUCCGUUGGCGUAAUGGUAACGCGUCUCCCUCCUAAGGAGGAGACUGCGGGUUCGAAUCCCGUACGGAACG was 0.879.
As for GUUCCGUUGGCGUAAUGGUAACGCGUCUCCCUCCUAAGGAGCAGACUGCGGGUUCGAGUCCCGGACGGAACG, the yeast fitness turned out to be 0.596.
Next, GUUCCGUUGGCGUAAUGGUAACGCGUCUCCCUCCUAAGGAGGAGACUGCGAGUUCGAGUCCCGUACGGAACG: 0.822; GUUCCGUUGGCGUAAUGGUAACGCGUCUCCCUCCUAAGGAGGAGACUGCGCGUUCGAGUCCCGUACGGAACG: at most 0.5.
The value for GUUCCGUUGGCGUAAUGGUAACGCGUCUCCCUCCUAAGGAGCAGACUGCGGGUUCGAGUCCUGUACGGUACG was 0.689.
Take GUUCCGUUGGCGUAAUGGUAACGCGUCUCCCUCCUAAGGAGCAGACUGCGGCUUCGAGUCCCGUACGGCACG: the yeast fitness is 0.607.
Consider GUUCCGUUGGCGUAAUGGUAACGCGUCUCCCUCCUAAGGAGCAGACUGCGGGAACGAGUCCCGUACGGAACG, for which the yeast fitness is at most 0.5.
The value for GUUCCGUUGGCGUAAUGGUAACGCGUCUCCCUCCUAAGGAGGAGACUGCGGGUUCGAGUCCCGUACGCGACG was 0.563.
Turning to GUUCCGUUGGCGUAAUGGUAACGCGUCUCCCUCCUAAGGAGCAGACUGCGGGUACGAGUCCCGUACCGUACG, the yeast fitness was 0.571.
With GUUCCGUUGGCGUAAUGGUAACGCGUCUCCCUCCUAAGGAGGAGACUGCGGGUUCGAGUCCCGUAAGGAACG, the yeast fitness was found to be 0.599.
GUUCCGUUGGCGUAAUGGUAACGCGUCUCCCUCCUAAGGAGGAGACUGCGGGUUCGAGUUCCGUACGGGUCG: the yeast fitness was at most 0.5.
On to GUUCCGUUGGCGUAAUGGUAACGCGUCUCCCUCCUAAGGAGCAGACUGCGAGUUCGAGUCCCGUACGGACCG, for which the yeast fitness stood at 0.578.
Take GUUCCGUUGGCGUAAUGGUAACGCGUCUCCCUCCUAAGGAGGAGACUGCGGGUUCGGGUCCCGUACGGAACG: the yeast fitness turned out to be 0.768.
For the variant GUUCCGUUGGCGUAAUGGUAACGCGUCUCCCUCCUAAGGAGGAGACUGCGGGUUCGUGUCCCGUACGGAACG, the yeast fitness was determined as 0.714.
Consider GUUCCGUUGGCGUAAUGGUAACGCGUCUCCCUCCUAAGGAGCAGACUGCGGGUUCGAGUUCCGUACGAAACG, for which the yeast fitness was at most 0.5.
As for GUUCCGUUGGCGUAAUGGUAACGCGUCUCCCUCCUAAGGAGGAGUCUGCGGGUUCGAGUCCCGCACGGACCG, the yeast fitness was at most 0.5.
In the case of GUUCCGUUGGCGUAAUGGUAACGCGUCUCCCUCCUAAGGAGGAGACUGCGGGUUCGAGUCCCGUACGGAUCG, the yeast fitness is 0.941.
Next, GUUCCGUUGGCGUAAUGGUAACGCGUCUCCCUCCUAAGGAGCAGACUGCGGGUUCGAGUCCCGUACGAAACG: 0.898; GUUCCGUUGGCGUAAUGGUAACGCGUCUCCCUCCUAAGGAGCAGACUGCGGGUUCGAGUCCCGUACGUAACG: 0.873.
On to GUUCCGUUGGCGUAAUGGUAACGCGUCUCCCUCCUAAGGAGGAGGCUGCGGGUUCGAGUCCCGUACGGAACG, for which the yeast fitness amounted to 0.786.
In the case of GUUCCGUUGGCGUAAUGGUAACGCGUCUCCCUCCUAAGGAGGAGUCUGCGGGUUCGAGUCCCGUACGGAACG, the yeast fitness was 0.952.
Consider GUUCCGUUGGCGUAAUGGUAACGCGUCUCCCUCCUAAGGAGGAGACUGCGGGUUCGAGUCACGUAAGGAACG, for which the yeast fitness was at most 0.5.
Take GUUCCGUUGGCGUAAUGGUAACGCGUCUCCCUCCUAAGGAGGAGACUGCGAGUUCGAGUUCCAUACGGAACG: the yeast fitness was at most 0.5.
GUUCCGUUGGCGUAAUGGUAACGCGUCUCCCUCCUAAGGAGGAGACUGCGGGUUCGAGUGGCGUACGGAACG: the yeast fitness is at most 0.5.
Next, GUUCCGUUGGCGUAAUGGUAACGCGUCUCCCUCCUAAGGAGCAGACUCCGGGUUCGAGUCCCGUACAGAACG: 0.574.
